Reference: publication PMC10868446 (Pharmaceutical Biology, 2024)

What was measured:
CYP2C9 = CYP2C9 (Homo sapiens, UniProt P11712); test: Time-dependent inhibition of CYP2C9 in HLMs; format: in vitro ADME; conditions: HLMs pre-incubated with physcion 30 min; incubation 5, 10, 15 and 30 min
Outline: (§1)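 Two-step format: microsomes were pre-incubated with the test compound for 30 min. A 20 μL aliquot was transferred to a second tube with substrate near Km and started with the NADPH-generating system. Incubations ran 5, 10, 15 and 30 min, were stopped with acetonitrile and centrifuged, and residual activity was measured by HPLC. Triplicate.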

CYP2D6 = CYP2D6 (Homo sapiens, UniProt P10635); test: Time-dependent inhibition of CYP2D6 in HLMs; format: in vitro ADME; conditions: HLMs pre-incubated with physcion 30 min; incubation 5, 10, 15 and 30 min
Outline: as §1

[1] = after rhubarb extract administration; ref Ding et al. [2003]; Xun et al. [2019]; cited from earlier work
[2] = rats; after administration of Semen Cassiae extract; ref Yang et al. [2015]; cited from earlier work
CYP3A4 = CYP3A4 (Homo sapiens, UniProt P08684); test: Time-dependent inhibition of CYP3A4 in HLMs; format: in vitro ADME
[3] = test system: CYP450 isoforms (1A2, 2A6, 2C8, 2C9, 2C19, 2D6, 2E1, 3A4); test: Cocktail assay of CYP450 isoform activity in pooled human liver microsomes; format: in vitro ADME; conditions: pooled HLMs, 100 μM physcion
Outline: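 Single-concentration screen in pooled human liver microsomes with the test compound at 100 μM, a blank negative control and typical isoform inhibitors as positive controls. Incubation was in 100 mM potassium phosphate, pH 7.4, with an NADPH-generating system after 3 min pre-incubation. Reactions were stopped with acetonitrile (trichloroacetic acid for CYP2A6), and probe metabolites were quantified by HPLC. Triplicate; one-way ANOVA against the negative control.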

Sequence of CYP3A4 (P08684 whole entry, canonical isoform): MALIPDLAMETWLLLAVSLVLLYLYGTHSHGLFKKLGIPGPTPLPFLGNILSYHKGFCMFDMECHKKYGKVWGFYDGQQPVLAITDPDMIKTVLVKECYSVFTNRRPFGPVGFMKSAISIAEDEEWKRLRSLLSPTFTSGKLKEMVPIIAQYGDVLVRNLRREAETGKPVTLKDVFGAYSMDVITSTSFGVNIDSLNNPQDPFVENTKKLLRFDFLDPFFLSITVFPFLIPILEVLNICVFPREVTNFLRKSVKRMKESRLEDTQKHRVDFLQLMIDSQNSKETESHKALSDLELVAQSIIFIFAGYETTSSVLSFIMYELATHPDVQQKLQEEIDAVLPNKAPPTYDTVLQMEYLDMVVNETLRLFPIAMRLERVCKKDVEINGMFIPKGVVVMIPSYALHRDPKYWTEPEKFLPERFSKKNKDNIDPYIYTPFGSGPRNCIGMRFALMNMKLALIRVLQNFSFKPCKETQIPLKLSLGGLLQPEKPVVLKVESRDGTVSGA
Sequence of CYP2D6 (P10635 whole entry): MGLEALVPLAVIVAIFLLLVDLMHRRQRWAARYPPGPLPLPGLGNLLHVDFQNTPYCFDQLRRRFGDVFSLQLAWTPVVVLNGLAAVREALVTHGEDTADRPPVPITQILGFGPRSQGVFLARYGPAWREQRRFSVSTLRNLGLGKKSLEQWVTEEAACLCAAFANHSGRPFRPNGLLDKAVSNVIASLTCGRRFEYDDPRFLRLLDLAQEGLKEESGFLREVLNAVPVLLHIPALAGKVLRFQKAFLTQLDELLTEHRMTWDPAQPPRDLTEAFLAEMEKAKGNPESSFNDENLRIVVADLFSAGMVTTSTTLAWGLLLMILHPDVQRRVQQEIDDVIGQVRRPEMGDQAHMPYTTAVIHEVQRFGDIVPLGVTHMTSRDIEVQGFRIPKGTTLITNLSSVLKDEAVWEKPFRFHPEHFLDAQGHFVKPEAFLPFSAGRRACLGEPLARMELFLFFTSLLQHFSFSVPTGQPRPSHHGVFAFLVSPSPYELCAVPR
Sequence of CYP2C9 (P11712 whole entry): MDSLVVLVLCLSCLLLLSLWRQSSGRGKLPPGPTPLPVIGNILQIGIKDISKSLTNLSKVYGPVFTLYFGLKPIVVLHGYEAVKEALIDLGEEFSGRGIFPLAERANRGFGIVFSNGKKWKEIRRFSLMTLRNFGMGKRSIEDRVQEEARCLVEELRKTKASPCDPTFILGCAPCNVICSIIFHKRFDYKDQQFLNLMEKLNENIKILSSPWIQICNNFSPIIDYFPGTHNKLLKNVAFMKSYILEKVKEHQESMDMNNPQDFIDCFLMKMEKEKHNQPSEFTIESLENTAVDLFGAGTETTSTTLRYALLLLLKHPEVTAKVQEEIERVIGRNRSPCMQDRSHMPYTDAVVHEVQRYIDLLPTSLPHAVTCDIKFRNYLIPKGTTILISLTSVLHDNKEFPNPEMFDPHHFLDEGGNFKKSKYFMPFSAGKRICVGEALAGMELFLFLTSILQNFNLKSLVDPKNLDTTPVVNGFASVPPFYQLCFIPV

COc1cc(O)c2c(c1)C(=O)c1cc(C)cc(O)c1C2=O [physcion, Physcion]
Time dependence of CYP2C9 inhibition (CYP2C9): not influenced | Time dependence of CYP2D6 inhibition (CYP2D6): not influenced | Maximum concentration of physcion [1]: 0.032 µg/mL | Time at which the maximum concentration was reached [1]: 2 h | Maximum plasma concentration [2]: 461.85 ± 266.77 ng/mL | Time of maximum plasma concentration [2]: 0.167 ± 0.002 h | KI (time-dependent inhibition of CYP3A4) (CYP3A4; 0–50 μM physcion, substrate approx. 4-fold Km, 0–30 min): 3.10 µM⁻¹ | Time dependence of CYP3A4 inhibition (CYP3A4; HLMs pre-incubated with physcion 30 min, incubation 5, 10, 15 and 30 min): time-dependent | Inhibitory effect relative to the positive inhibitors of CYP2C9, 2D6 and 3A4 [3]: weaker than the positive inhibitors | Effect on activity of the major CYP450 isoforms ([3]; compared with negative control): Only the activity of CYP2C9, 2D6 and 3A4 was inhibited
